From ChEMBL document CHEMBL1938298, “Synthesis and characterization of [¹²⁵I]2-iodo N-[(S)-{(S)-1-methylpiperidin-2-yl}(phenyl)methyl]3-trifluoromethyl-benzamide as novel imaging probe for glycine transporter 1” (Bioorg Med Chem, 2011) come the findings set out here.

The source made the active and inactive calls. The calls are words filed in the database; no cut-off is given here.

In data set [1] the target is T1, Sodium- and chloride-dependent glycine transporter 1 (Rattus norvegicus) (UniProt P28572).
T1 sequence (whole entry): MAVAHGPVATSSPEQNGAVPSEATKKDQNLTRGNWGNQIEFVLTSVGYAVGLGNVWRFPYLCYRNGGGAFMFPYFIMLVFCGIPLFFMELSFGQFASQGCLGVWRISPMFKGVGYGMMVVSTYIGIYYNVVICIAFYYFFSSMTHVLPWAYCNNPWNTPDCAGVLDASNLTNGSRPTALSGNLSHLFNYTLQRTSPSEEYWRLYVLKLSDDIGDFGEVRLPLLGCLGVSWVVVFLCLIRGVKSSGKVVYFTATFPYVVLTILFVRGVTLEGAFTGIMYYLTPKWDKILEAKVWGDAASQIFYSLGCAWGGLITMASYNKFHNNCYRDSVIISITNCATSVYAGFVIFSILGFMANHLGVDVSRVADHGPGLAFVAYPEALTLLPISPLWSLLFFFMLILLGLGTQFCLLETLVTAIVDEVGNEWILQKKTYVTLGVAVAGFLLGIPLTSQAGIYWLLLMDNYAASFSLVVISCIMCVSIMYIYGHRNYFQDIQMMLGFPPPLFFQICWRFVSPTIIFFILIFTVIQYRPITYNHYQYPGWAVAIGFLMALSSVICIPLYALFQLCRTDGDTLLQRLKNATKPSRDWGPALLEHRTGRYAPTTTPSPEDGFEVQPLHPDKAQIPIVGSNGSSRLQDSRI
The experiment in a line: Binding affinity to GlyT1 in rat brain striatum at 0.03 to 0.04 nM preincubated for 20 mins in binding buffer before compound addition measured after 30 mins by autoradiography in presence of 0.01 mM GlyT2 inhibitor ORG25543 relative to control. The data set is classed as tissue-based. Particulars: tested as the 125I-labelled form.

Data set [2] concerns the target T1, Sodium- and chloride-dependent glycine transporter 1 (Rattus norvegicus). The experiment in a line: Binding affinity to GlyT1 in rat brain thalamus at 0.03 to 0.04 nM preincubated for 20 mins in binding buffer before compound addition measured after 30 mins by autoradiography in presence of 0.01 mM GlyT1 inhibitor ALX5407 relative to control. Particulars: tested as the 125I-labelled form. It is filed as tissue-based.

Data set [3] shares this target. The data set can be described thus: Binding affinity to GlyT1 in rat brain medullary region at 0.03 to 0.04 nM preincubated for 20 mins in binding buffer before compound addition measured after 30 mins by autoradiography in presence of 0.01 mM GlyT1 inhibitor ALX5407 relative to control. Particulars: tested as the 125I-labelled form. The data set is classed as tissue-based. The method in brief:
(§1)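 Rat brain sagittal sections (20 µm) preincubated 20 min at 25 °C in Tris-HCl buffer pH 7.5 (NaCl, KCl, MgCl2, CaCl2), then 30 min at 25 °C with [125I] tracer (100 kBq, 0.03–0.04 nM) plus competitor (10 µM; glycine 1 or 10 mM). Cold washes, imaging plate 3 days, ROI PSL minus background per mm². % control from ≥triplicate slices, three rats.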

Data set [4] shares this target. The experiment in a line: Binding affinity to GlyT1 in rat brain cerebellum at 0.03 to 0.04 nM preincubated for 20 mins in binding buffer before compound addition measured after 30 mins by autoradiography in presence of GlyT1 inhibitor N-Me-SSR504734 relative to control. It is filed as tissue-based. Particulars: tested as the 125I-labelled form. The method in brief:
as §1

For data set [5] the target is unchanged. The experiment in a line: Binding affinity to GlyT1 in rat brain cerebral cortex at 0.03 to 0.04 nM preincubated for 20 mins in binding buffer before compound addition measured after 30 mins by autoradiography relative to control. It is filed as tissue-based. Particulars: tested as the 125I-labelled form. The method in brief:
(§2)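 Rat brain sagittal sections (20 µm), 20 min preincubation at 25 °C in Tris-HCl pH 7.5 binding buffer, then [125I] tracer (100 kBq, 0.03–0.04 nM) for 30 min at 25 °C. Nonspecific binding taken with 10 µM unlabeled ligand. Imaging-plate read-out as (PSL−BG)/mm². Mean ± SD, n = 4–5 from at least three rats; Mann–Whitney U-test.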

Data set [6] shares this target. The data set can be described thus: Binding affinity to GlyT1 in rat brain hippocampus at 0.03 to 0.04 nM preincubated for 20 mins in binding buffer before compound addition measured after 30 mins by autoradiography relative to control. The data set is classed as tissue-based. Particulars: tested as the 125I-labelled form. The method in brief: as §2
Data set [7] has the same target. The experiment in a line: Binding affinity to GlyT1 in rat cortical brain homogenate assessed per mg of protein after 60 mins by gamma counting. It is filed as tissue-based. Particulars: tested as the 125I-labelled form. The method in brief:
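Saturation binding on washed rat cortical membranes (25 µg protein) with [125I]tracer 0.1–20 nM in TB1 buffer (120 mM NaCl, 2 mM KCl, 1 mM CaCl2, 1 mM MgCl2, 10 mM HEPES, pH 7.5), 60 min at room temperature. Nonspecific binding defined with 10 µM unlabeled ligand. GF/B filtration with ice-cold buffer washes, gamma counting; Kd and Bmax from saturation analysis.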

Data set [8] has the same target. The data set can be described thus: Binding affinity to GlyT1 in rat brain cerebral cortex at 0.03 to 0.04 nM preincubated for 20 mins in binding buffer before compound addition measured after 30 mins by autoradiography in presence of 0.01 mM GlyT1 inhibitor ALX5407 relative to control. It is filed as tissue-based. Particulars: tested as the 125I-labelled form. The method in brief:
as §1

The target is the same in data set [9]. The experiment in a line: Binding affinity to GlyT1 in rat brain cerebral cortex at 0.03 to 0.04 nM preincubated for 20 mins in binding buffer before compound addition measured after 30 mins by autoradiography in presence of 0.01 mM GlyT2 inhibitor ORG25543 relative to control. Particulars: tested as the 125I-labelled form. The data set is classed as tissue-based. The method in brief:
as §1

Another data set has as its system Blood. The data set can be described thus: Drug uptake in ddY mouse blood at 11.1 kBq, iv after 5 min by gamma counting. It is filed as ADME, organism-based. Particulars: in vivo. The method in brief:
(§3)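 Male ddY mice (6 weeks, 30–35 g) received about 11.1 kBq [125I]tracer in 0.1 mL i.v. via tail vein. Killed at set times, organs dissected and weighed, radioactivity gamma counted. Reported as % injected dose/g tissue, mean ± SD, n = 5–6.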

In the next data set the test system is Liver. The data set can be described thus: Drug uptake in ddY mouse liver at 11.1 kBq, iv after 60 min by gamma counting. The data set is classed as ADME, organism-based. Particulars: in vivo, 1 h. The method in brief: (§4)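 Male ddY mice (6 weeks, 30–35 g) were given about 11.1 kBq of [125I]tracer in 0.1 mL i.v. via the tail vein. At each time point the animals were killed and organs dissected, weighed and gamma-counted. Uptake is expressed as % injected dose per gram of tissue, mean ± SD, n = 5–6.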

For a further data set, the system named is Kidney. The data set can be described thus: Drug uptake in ddY mouse kidney at 11.1 kBq, iv after 30 min by gamma counting. The data set is classed as ADME, organism-based. Particulars: in vivo, 0.5 h. The method in brief: as §4
For another data set, the system named is Spleen. The data set can be described thus: Drug uptake in ddY mouse spleen at 11.1 kBq, iv after 30 min by gamma counting. Particulars: in vivo, 0.5 h. It is filed as ADME, organism-based. The method in brief: as §4
The test system of the next data set is Mus musculus. The data set can be described thus: In vivo binding affinity to GlyT1 in ddY mouse brain medullary region at 33.3 kBq, iv after 30 mins in presence of nonradioactive compound 2 mg/kg, iv administered 15 mins prior to compound administration relative to control. The data set is classed as functional, Medulla of organ.
Data set [10] deals with Pancreas. The data set can be described thus: Drug uptake in ddY mouse pancreas at 11.1 kBq, iv after 0.5 min by gamma counting. The data set is classed as ADME, organism-based. Particulars: in vivo. The method in brief: as §4
For data set [11], the system named is Pancreas. The experiment in a line: Drug uptake in ddY mouse pancreas at 11.1 kBq, iv after 15 min by gamma counting. The data set is classed as ADME, organism-based. Particulars: in vivo. The method in brief:
as §4

For data set [12], the system named is Pancreas. The experiment in a line: Drug uptake in ddY mouse pancreas at 11.1 kBq, iv after 180 min by gamma counting. It is filed as ADME, organism-based. Particulars: in vivo, 3 h. The method in brief: as §4
Data set [13] deals with Heart. The data set can be described thus: Drug uptake in ddY mouse heart at 11.1 kBq, iv after 0.5 min by gamma counting. It is filed as ADME, organism-based. Particulars: in vivo. The method in brief:
as §3

The subject of data set [14] is Heart. The experiment in a line: Drug uptake in ddY mouse heart at 11.1 kBq, iv after 15 min by gamma counting. It is filed as ADME, organism-based. Particulars: in vivo. The method in brief: as §3

Take `CN1CCCC[C@H]1[C@@H](NC(=O)c1cccc(C(F)(F)F)c1I)c1ccccc1`: the Activity was 104% in data set [1]; 33.2% in data set [2]; 25.3% in data set [3]; 28.9% in data set [4]; 57.6% in [8]; 95.1% in data set [9]. The result in data set [5] and in data set [6] was inactive. Further, the Bmax in [7] was determined as 3.4 pmol.

`CN1CCCC[C@H]1[C@@H](NC(=O)c1cccc(C(F)(F)F)c1[125I])c1ccccc1`: the Drug uptake in the data set with Blood is on record as 0.87 % ID/g; in the data set on Liver it was 16.04 % ID/g; in the data set on Kidney, 10.22 % ID/g; in the data set on Spleen, 7.68 % ID/g; in the data set with Pancreas [10], 1.18 % ID/g; in the data set with Pancreas [11] it was 7.93 % ID/g. The Drug uptake with Pancreas [12] turned out to be 4.84 % ID/g; in the data set with Heart [13], 8.19 % ID/g; in the data set on Heart [14], 3.38 % ID/g. Moreover, in the data set on Mus musculus, the Activity was found to be 53%.
